Experimental data taken from publication PMC2606940 (The Journal of General Physiology, 2009).
Changes are numbered by the printed parent chain. Read-outs that look alike come from different tables or passages of the source.

Legend:
[1] = target: T1, CLC-0 E166L mutant (Torpedo marmorata, UniProt P21564, C212S/E166L); format: cell-based; settings: for IC50: read-out: Apparent affinity (K1/2)
T1 sequence (P21564 1-805 E166L/C212S): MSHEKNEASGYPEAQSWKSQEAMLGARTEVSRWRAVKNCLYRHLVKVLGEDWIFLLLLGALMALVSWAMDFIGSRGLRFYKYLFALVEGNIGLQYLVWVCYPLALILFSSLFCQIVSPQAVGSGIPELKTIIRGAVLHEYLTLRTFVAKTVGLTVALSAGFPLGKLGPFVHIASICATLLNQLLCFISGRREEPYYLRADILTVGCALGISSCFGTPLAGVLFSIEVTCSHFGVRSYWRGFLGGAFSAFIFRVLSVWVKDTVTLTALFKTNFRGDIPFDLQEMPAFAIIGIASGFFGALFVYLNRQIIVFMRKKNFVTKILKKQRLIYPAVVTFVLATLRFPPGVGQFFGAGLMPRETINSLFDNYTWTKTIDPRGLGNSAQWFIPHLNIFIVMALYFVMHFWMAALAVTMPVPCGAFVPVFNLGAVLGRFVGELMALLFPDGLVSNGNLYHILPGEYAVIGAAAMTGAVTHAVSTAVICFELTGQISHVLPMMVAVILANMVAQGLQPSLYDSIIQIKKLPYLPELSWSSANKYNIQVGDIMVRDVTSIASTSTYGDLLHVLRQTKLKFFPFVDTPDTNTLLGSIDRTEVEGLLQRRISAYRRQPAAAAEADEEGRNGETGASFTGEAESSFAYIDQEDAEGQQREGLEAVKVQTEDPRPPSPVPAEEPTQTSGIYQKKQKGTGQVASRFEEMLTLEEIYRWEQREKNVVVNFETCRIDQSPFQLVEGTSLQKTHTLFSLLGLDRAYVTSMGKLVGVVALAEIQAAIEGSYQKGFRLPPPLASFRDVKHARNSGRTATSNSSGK
Procedure, shortened: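 CLC-0 mutants in the C212S background were transfected into HEK293 cells with lipofectamine and recorded 1–3 d later as excised inside-out patches. Both sides held 130 mM NaCl, 5 mM MgCl2, 10 mM HEPES and 1 mM EGTA, pH 7.4. CPA was perfused continuously onto the cytoplasmic face. Steady-state current over the last 10 ms was normalized to bracketing blocker-free controls and fitted to a Langmuir function for K1/2. Values are mean ± SEM of ~4–6 patches.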

[2] = target: T2, CLC-0 E166F mutant (Torpedo marmorata, UniProt P21564, C212S/E166F); format: cell-based; settings: read-out: Apparent affinity (K1/2)
T2 sequence (P21564 1-805 E166F/C212S): T1 sequence (P21564 1-805 E166L/C212S) with L166F
Procedure, shortened: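 CLC-0 mutants (C212S background) were lipofectamine-transfected into HEK293 cells and recorded 1–3 d later from inside-out patches. Pipette and bath contained 130 mM NaCl, 5 MgCl2, 10 HEPES and 1 EGTA (pH 7.4). Test compound was perfused onto the cytoplasmic side. A +80 mV prepulse preceded steps to steady state. The last-10-ms current was normalized to bracketing blocker-free controls and fitted to a Langmuir function for K1/2.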

SMILES	IC50 ([1]; −40 mV) [µM]	IC50 ([1]; −60 mV) [µM]	IC50 ([1]; −80 mV) [µM]	IC50 ([1]; −100 mV) [µM]	IC50 ([1]; −120 mV) [µM]	IC50 ([1]; −140 mV) [µM]	IC50 ([1]; −160 mV) [µM]	IC50 ([2]; −40 mV) [µM]	IC50 ([2]; −60 mV) [µM]	IC50 ([2]; −80 mV) [µM]	IC50 ([2]; −100 mV) [µM]	IC50 ([2]; −120 mV) [µM]	IC50 ([2]; −140 mV) [µM]	IC50 ([2]; −160 mV) [µM]	block of current ([1]; 0.3 mM CPA, −160 mV) [%]
CCCCCCCC(=O)O [octanoate]	342 ± 53	192 ± 22	106 ± 10	57 ± 5	32 ± 3	18 ± 2	11 ± 1	3090 ± 560	1630 ± 160	803 ± 50	455 ± 15	254 ± 7	150 ± 4	91 ± 1	
O=C(O)COc1ccc(Cl)cc1 [CPA, p-chlorophenoxy acetate]	4640 ± 190	2610 ± 80	1460 ± 30	800 ± 20	470 ± 10	280 ± 10	180 ± 10	5120 ± 1720	2060 ± 300	730 ± 90	350 ± 30	170 ± 20	93 ± 12	47 ± 7	~60
